# Measured values: PubChem BioAssay
# Activity calls are given as the source filed them.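 Rule for the calls, unless noted: active = inhibition at or above 50% relative to wild type and mutant plate controls; inactive = inhibition below 50%.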
# How the values were obtained:
# [1] = inhibitors of TNFa-induced NFkB p65 translocation, primary screen, imaging, HUVEC, MLSMR starter and 10KST1 sets (AID 438;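 active = inhibition above 20% together with a positive visual image hit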;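 note: compound added about 3h40 before a 20 min TNFalpha stimulation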;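 for inhibition: signal is the nuclear over cytoplasmic p65 intensity ratio per well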); conditions: HUVEC TNFa-induced p65 nuclear translocation; cell count: measured here: nuclei count (cytotoxicity indicator), at 2.08 µM unless noted; inhibition: at 2 µM, stronger effect = higher value unless noted
# [2] = endothelial E-selectin expression blockers – imaging, HUVEC, immunofluorescence, MLSMR starter and 10KST1 sets, primary screen (AID 487;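 active = visually confirmed hit in the image check and inhibition above 20%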;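 for inhibition: signal is fraction of cell area covered by stained E-selectin grains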;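 for nuclei count: 100% = median nuclei count of all wells on the same plate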); conditions: HUVEC TNFalpha-induced E-selectin immunofluorescence imaging, at 2 µM; inhibition: stronger effect = higher value; nuclei count: measured here: cell number, toxicity
# [3] = Primary imaging screen for DUSP6 inhibitors that restore phospho-Erk in transfected HeLa cells, chemical complementation (AID 609;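 active = compounds giving at least 50% inhibition in the cell-based MKP-3 phosphatase rescue imaging test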;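 for inhibition: phospho-Erk level distribution per well compared with pooled transfected vehicle control wells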); conditions: HeLa MKP-3 transfected, phospho-Erk imaging KS statistic, at 10 µM
# [4] = target: Dual specificity protein phosphatase 6 (Homo sapiens) (UniProt Q16828); assay: as above; conditions: HeLa MKP-3 transfected, phospho-Erk imaging KS statistic, at 10 µM, stronger effect = higher value
# [5] = target: Voltage-gated potassium channel subunit beta-2 (Rattus norvegicus) (UniProt P62483); assay: inhibitors of rat Kvbeta2 reductase activity – biochemical, NADPH fluorescence, primary screen (AID 622;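 active = fluorescence slope higher than the sample average by over 3 SD, cut at about -0.22 in these data, passing the limit was not always enough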;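 note: slope of raw intensity against log time taken from 70 to 1610 s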); conditions: recombinant KvBeta, 4-cyanobenzaldehyde reduction, at 10 µM, stronger effect = higher value
# [6] = target: Voltage-gated potassium channel subunit beta-2 (Rattus norvegicus) (UniProt P62483); assay: enhancers of rat Kvbeta2 NADPH turnover – biochemical, NADPH fluorescence, primary screen (AID 623;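 active = NADPH fluorescence slope more negative than the mean of all samples by about 3 SD, 99.7% confidence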;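 note: fluorescence intensity change per second fitted from 20 to 320 s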); conditions: Recombinant KvBeta, NADPH fluorescence decrease slope, 10 min; at 10 µM; stronger effect = lower value
# [7] = target: Alpha-2C adrenergic receptor (Homo sapiens) (UniProt P18825); assay: compounds altering alpha2C-coupled GIRK flux – cell-based, HEK293 alpha2C/GIRK1/2, thallium flux, primary screen (AID 624;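 active = fluorescence slope after compound addition differing from the mean of all screened samples at 99.7% confidence, in either direction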;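 note: slope of fluorescence ratio to pre-addition baseline per second over 15 to 24 s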); conditions: thallium flux BTC fluorescence, at 10 µM, actives lie on both sides
# [8] = inhibitors of larval lipid processing in zebrafish, primary screen, whole organism, PED6 fluorescence, gall bladder and intestine (AID 686;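 active = a full or partial loss of lipid-probe fluorescence in the fish gall bladder, intestine or both, judged by eye; inactive = no fluorescence loss, or compound toxic to the fish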;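 note: larvae 5 to 7 days old with five fish per well; signal comes from phospholipase A2 cleavage of quenched PED6 carried via bile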); conditions: Zebrafish larvae PED6 lipid processing, fluorescence scoring
# How it was run: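 Incubation: overnight exposure of larvae to compound plus PED6 / Test system: live zebrafish larvae aged 5-7 days, whole organism / Amount: 5 larvae per well / Read-out basis: visual per-well fluorescence inhibition score / Signal: visual fluorescence microscopy scoring of gall bladder, gut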
# [9] = loss of swimming-algae plug formation – whole organism, Chlamydomonas reinhardtii, WT vs cilia-less mutant, absorbance, 96-well, primary screen (AID 463189); conditions: Chlamydomonas reinhardtii gravitaxis, OD600 absorbance, 2 days; at 10 µM; stronger effect = higher value;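 note: 0% = wild type cc124 cells in DMSO and 100% = ciliumless bld1 mutant cells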
# [10] = measured here: cell density z-score
# [11] = measured here: nuclear c-Myc green intensity z-score
# [12] = measured here: nuclear pErk red intensity z-score, stronger effect = higher value
# Sequence of Alpha-2C adrenergic receptor (Homo sapiens) (P18825 whole entry, looked up): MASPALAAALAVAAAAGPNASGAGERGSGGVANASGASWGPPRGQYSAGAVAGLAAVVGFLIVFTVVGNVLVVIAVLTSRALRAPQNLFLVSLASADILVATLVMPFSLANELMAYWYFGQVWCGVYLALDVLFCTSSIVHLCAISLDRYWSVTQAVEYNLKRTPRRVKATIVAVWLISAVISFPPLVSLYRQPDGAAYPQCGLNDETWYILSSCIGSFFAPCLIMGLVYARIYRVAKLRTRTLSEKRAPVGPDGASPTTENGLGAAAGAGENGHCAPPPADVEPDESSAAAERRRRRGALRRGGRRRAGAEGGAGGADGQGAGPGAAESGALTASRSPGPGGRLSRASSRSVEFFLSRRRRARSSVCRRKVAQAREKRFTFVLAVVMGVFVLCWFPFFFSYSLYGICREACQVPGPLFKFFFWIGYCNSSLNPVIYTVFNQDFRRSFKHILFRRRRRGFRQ
# Sequence of Dual specificity protein phosphatase 6 (Homo sapiens) (Q16828 whole entry, looked up): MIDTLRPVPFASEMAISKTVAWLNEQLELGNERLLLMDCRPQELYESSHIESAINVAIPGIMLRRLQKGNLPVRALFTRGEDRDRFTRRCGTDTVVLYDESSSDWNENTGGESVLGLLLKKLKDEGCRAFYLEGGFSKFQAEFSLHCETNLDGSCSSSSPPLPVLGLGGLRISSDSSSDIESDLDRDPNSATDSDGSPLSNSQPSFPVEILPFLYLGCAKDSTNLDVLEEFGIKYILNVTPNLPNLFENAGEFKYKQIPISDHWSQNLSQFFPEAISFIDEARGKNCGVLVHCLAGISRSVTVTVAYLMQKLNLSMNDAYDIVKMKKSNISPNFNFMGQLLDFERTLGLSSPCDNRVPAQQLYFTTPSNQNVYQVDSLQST
# Sequence of Voltage-gated potassium channel subunit beta-2 (Rattus norvegicus) (P62483 whole entry, looked up): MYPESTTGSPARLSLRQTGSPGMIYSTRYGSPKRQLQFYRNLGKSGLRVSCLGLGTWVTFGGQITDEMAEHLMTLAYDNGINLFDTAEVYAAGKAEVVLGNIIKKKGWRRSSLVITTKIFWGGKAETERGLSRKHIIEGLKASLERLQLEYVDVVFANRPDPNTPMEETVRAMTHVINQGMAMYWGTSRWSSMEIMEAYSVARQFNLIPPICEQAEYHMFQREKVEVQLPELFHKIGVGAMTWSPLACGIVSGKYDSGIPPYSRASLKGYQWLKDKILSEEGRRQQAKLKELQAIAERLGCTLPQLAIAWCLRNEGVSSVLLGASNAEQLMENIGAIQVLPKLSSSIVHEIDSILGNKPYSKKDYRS
Compound,cell count [1],inhibition [1],inhibition [2],nuclei count [2] [%],"z-score [3, 10]","z-score [3, 11]","z-score [3, 12]",inhibition [4],fluorescence slope [5],NADPH fluorescence slope [6],slope [7],outcome [8],inhibition [9]
O=c1[nH]c(=O)n(Cc2ccccc2)c(O)c1C=NCCN1CCOCC1,639,-25.9% (inactive),-59.7% (inactive),156,0.666,-2.11,2.73,2.71% (inactive),-0.393 (inactive),-1.2e-06 (inactive),0.00558 (inactive),inactive,0.831% (inactive)
CCCSP1(=S)NCCCO1 (configuration not stated),455,-11.8% (inactive),-157% (inactive),122,0.345,-0.499,-0.356,-2.07% (inactive),-0.54 (inactive),-7.2e-05 (inactive),0.00464 (inactive),inactive,20.8% (inactive)
O=c1c(C=NCCN2CCNCC2)c(O)n(C2CCCCC2)c(=O)n1C1CCCCC1,583,-5.8% (inactive),-162% (inactive),138,0.0473,0.939,0.718,3.97% (inactive),-0.516 (inactive),-3.1e-05 (inactive),0.00535 (inactive),inactive,2.5% (inactive)
CC1(C)CC(=O)C(C=NCCN2CCN(C(=O)Cc3ccc(F)cc3)CC2)=C(O)C1,580,5.6% (inactive),-57.7% (inactive),140,0.866,1.58,-0.927,17.8% (inactive),-0.481 (inactive),-3.6e-05 (inactive),0.00584 (inactive),inactive,-8.15% (inactive)
COCCOC(=O)C1=C(N)Oc2c(c(=O)oc3ccccc23)[C@@]12C(=O)Nc1ccccc12,600,-9.7% (inactive),-14.5% (inactive),105,0.613,0.851,-1.5,-2.29% (inactive),-0.499 (inactive),2.1e-05 (inactive),0.00465 (inactive),inactive,-16.3% (inactive)
COc1cc2[nH]c(=O)n(-c3cccc(Cl)c3)c(=O)c2cc1OC,636,-0.6% (inactive),-128% (inactive),159,0.96,-1.11,1.07,-1.12% (inactive),-0.467 (inactive),-0.000203 (inactive),0.00492 (inactive),inactive,-6.85% (inactive)
O=c1[nH]c(=O)n(CCc2ccccc2)c(O)c1C=NCCCn1ccnc1,364,-0.9% (inactive),-29% (inactive),94.5,-0.281,-0.0547,0.509,-2.59% (inactive),-0.581 (inactive),1.1e-06 (inactive),0.00497 (inactive),inactive,35.6% (inactive)
COc1ccc(Cn2c(O)c(C=NCCN3CCOCC3)c(=O)[nH]c2=O)cc1,587,-0.9% (inactive),36.9% (inactive),166,0.642,-0.606,-0.227,19.3% (inactive),-0.342 (inactive),-2.7e-06 (inactive),0.00514 (inactive),inactive,-7.73% (inactive)
CCN(CC)CCN=C(C)c1c(O)n(-c2ccccc2OC)c(=O)[nH]c1=O,564,0.8% (inactive),-34% (inactive),88.8,-0.563,-1.02,1.36,-2.91% (inactive),-0.555 (inactive),-2.8e-05 (inactive),0.0051 (inactive),inactive,-0.4% (inactive)
COc1ccc(C(=O)CN2CCOCC2)cc1F,662,-8.3% (inactive),-111% (inactive),168,-0.933,0.019,-0.631,5.57% (inactive),-0.506 (inactive),-5.2e-05 (inactive),0.0047 (inactive),inactive,0.889% (inactive)
CCCCSP1(=S)NCCCO1 (configuration not stated),490,-12.8% (inactive),-2.8% (inactive),116,0.851,-1.48,-1.55,9.39% (inactive),-0.465 (inactive),-0.000374 (inactive),0.00445 (inactive),inactive,18.8% (inactive)
CC(=O)C1(c2ccccc2)CCNCC1,472,0.5% (inactive),-152% (inactive),138,-0.428,0.195,0.843,7.93% (inactive),-0.522 (inactive),-4.6e-05 (inactive),0.00442 (inactive),inactive,14.1% (inactive)
CCOC(=O)[C@]1(C#N)[C@@H]2C=CC(C(C)=O)=CN2[C@@H](C(N)=O)[C@@H]1c1ccsc1,560,-5.3% (inactive),-130% (inactive),212,0.77,0.227,-0.321,-2.91% (inactive),-0.358 (inactive),-1.4e-05 (inactive),-0.00125 (inactive),inactive,13.7% (inactive)
CCOC(=O)[C@@]1(C#N)[C@@H]2C=CC(C(N)=O)=CN2[C@@H](C(N)=O)[C@@H]1c1cccc(Cl)c1,359,-11.1% (inactive),-137% (inactive),133,1.68,-1.47,-0.2,11.4% (inactive),-0.368 (inactive),-1e-05 (inactive),0.00498 (inactive),inactive,24.1% (inactive)
COc1ccc(Cn2c(O)c(C=NCCCn3ccnc3)c(=O)[nH]c2=O)cc1,466,-0.7% (inactive),54% (inactive),81.9,-1.17,0.328,0.929,4.25% (inactive),-0.443 (inactive),-1.5e-05 (inactive),0.00461 (inactive),inactive,-4.22% (inactive)
COc1cccc(-n2c(C)nc3ccccc3c2=O)c1,554,7.1% (inactive),-57.2% (inactive),161,0.773,1.04,-1.15,7.73% (inactive),-0.353 (inactive),2e-05 (inactive),0.00545 (inactive),inactive,-5.87% (inactive)
CCC(=NCCOc1ccc(Cl)cc1)c1c(O)n(C)c(=O)n(C)c1=O,555,-7.6% (inactive),-89.2% (inactive),99.1,0.38,-2.81,0.837,13.2% (inactive),-0.532 (inactive),-0.00015 (inactive),0.0044 (inactive),inactive,19.1% (inactive)
CCCCCCn1c(O)c(C(C)=NC)c(=O)[nH]c1=O,556,-6.2% (inactive),-77.6% (inactive),162,0.993,-1.06,1.3,-0.608% (inactive),-0.503 (inactive),-6.1e-05 (inactive),0.00581 (inactive),inactive,-6.02% (inactive)
CCCCCCn1c(O)c(C=Nc2c(C)n(C)n(-c3ccccc3)c2=O)c(=O)[nH]c1=O,335,-9.2% (inactive),-82.5% (inactive),152,-0.0314,0.533,1.54,-7.01% (inactive),-0.359 (inactive),-0.000298 (inactive),0.00815 (inactive),inactive,5.18% (inactive)
Cn1c(O)c(C=NC2CCN(Cc3ccccc3)CC2)c(=O)n(C)c1=O,440,1% (inactive),-22.6% (inactive),136,0.0201,1.2,0.0643,4.25% (inactive),-0.401 (inactive),-1.9e-05 (inactive),0.00599 (inactive),inactive,0.967% (inactive)
CC(=O)OC1(c2ccc(C)cc2)CN2CCC1c1ccccc12 (configuration not stated),554,-10% (inactive),-198% (inactive),145,0.866,0.595,0.108,25.8% (inactive),-0.502 (inactive),-6.1e-05 (inactive),0.00515 (inactive),inactive,18.7% (inactive)
CCCCSP1(=S)NCCCN1,430,-6.2% (inactive),-45.8% (inactive),139,1.38,-0.994,0.0968,22.7% (inactive),-0.484 (inactive),-0.000231 (inactive),0.00525 (inactive),inactive,32.8% (inactive)
CCOC(C(=O)OCC(O)CN(CC)CC)(c1ccccc1)c1ccccc1 (configuration not stated),598,-12.4% (inactive),-341% (inactive),184,-0.241,-0.53,1.71,-5.89% (inactive),-0.446 (inactive),-0.000326 (inactive),0.00508 (inactive),inactive,19.6% (inactive)
CCOc1ccccc1-n1c(O)c(C=Nc2c(C)n(C)n(-c3ccccc3)c2=O)c(=O)[nH]c1=O,629,-13.3% (inactive),-48.3% (inactive),148,1.53,-0.137,0.143,22.7% (inactive),-0.432 (inactive),-4.9e-06 (inactive),0.00796 (inactive),inactive,0.366% (inactive)
